Assay results pooled from the literature.
Each line is one published result; the experiments were not run side by side.
Target: Serine/threonine-protein kinase PLK3 (PLK3, Homo sapiens, UniProt Q9H4B4)

Compound | assay | setting | measurement | result
O=C(CSc1nc2nccnc2c(=O)n1CCc1ccccc1)Nc1nccs1 | enzyme activity, inhibitor | 10 µM | inhibition | 4%
O=C1NC(=O)c2cc(Nc3ccc(F)cc3)c(Nc3ccc(F)cc3)cc21 | cell-free assay | 0.5 µM | remaining signal | 98%
O=C(NC[C@@H]1[C@H]2CN(C(=O)OCc3cc(C(F)(F)F)cc(C(F)(F)F)c3)C[C@@H]12)c1ccc2[nH]nnc2c1 | cell-free assay, competition with immobilised ligand | 1 µM | remaining binding | 89%
COc1cc(-c2cc(-c3ccc(N4CCNCC4)cc3)cnc2C)cc(OC)c1OC | enzyme activity, inhibitor | 1 µM | inhibition | 1%
CCOc1cc(-c2nncn2C)ccc1Nc1ncc2cc(C)nc(NCC(C)(C)C)c2n1 | enzyme activity, inhibitor, FRET | 1 µM | inhibition | 19%
Cc1ccc(NC(=O)c2ccc(C)c(C(F)(F)F)c2)cc1C#Cc1nn(C2CCC(O)CC2)c2ncnc(N)c12 (stereo not shown) | cell-free assay | 10 µM | remaining signal | 93%
CCCS(=O)(=O)Nc1ccc(F)c(C(=O)c2c[nH]c3ncc(-c4ccc(Cl)cc4)cc23)c1F | enzyme activity, inhibitor | 1 µM | inhibition | < 10%
CN([C@@H]1CCc2c(CC(=O)O)c3cc(S(C)(=O)=O)ccc3n2C1)S(=O)(=O)c1ccc(F)cc1 | cell-free assay, competition with immobilised ligand | 1 µM | remaining binding | 70%
Cc1sc(C(=O)NC2COC2)cc1-n1cc(NC(=O)Nc2c(F)cccc2Cl)cn1 | enzyme activity, inhibitor | 10 µM | remaining activity | 102%
O=c1cc(N2CCOCC2)oc2c(-c3ccccc3)cccc12 | cell-free assay | 0.5 µM | remaining signal | 71.9%
COc1ccc2c(O[C@@H]3C[C@H]4C(=O)N[C@]5(C(=O)O)CC5/C=C\CCCCC[C@H](NC(=O)OC5CCCC5)C(=O)N4C3)cc(-c3csc(NC(=O)C(C)C)n3)nc2c1C (stereo partly shown) | cell-free assay, competition with immobilised ligand | 1 µM | remaining binding | 79%
Cc1ccc(Nc2nccc(N(C)c3ccc4c(C)n(C)nc4c3)n2)cc1S(N)(=O)=O | enzyme activity, inhibitor | 10 µM | inhibition | -9%
C[C@@]1(Cc2ccc(C#N)cc2)C(=O)N(c2cc(Cl)cc(Cl)c2)c2ncc(C(=O)NC3(c4nc(C5CCC5)no4)CC3)n21 | cell-free assay, competition with immobilised ligand | 1 µM | remaining binding | 100%
Nc1ncnc2occ(-c3ccc(NC(=O)Nc4cc(C(F)(F)F)ccc4F)cc3)c12 | cell-free assay, inhibitor | 20 µM | remaining signal | 0.05%
O=C1NC(c2ccccn2)Sc2ccccc21 (stereo not shown) | cell-free assay, competition with immobilised ligand | 1 µM | remaining binding | 88%
CNC(=O)c1cc(Oc2ccc(NC(=O)Nc3ccc(Cl)c(C(F)(F)F)c3)cc2)ccn1 | enzyme activity, inhibitor | 10 µM | inhibition | -14%
